Measurements reported in ChEMBL document CHEMBL1148785, “Second generation tetrahydroquinoline-based protein farnesyltransferase inhibitors as antimalarials” (J Med Chem, 2007).

Assays:
Plasmodium falciparum [1] = test: Antimalarial activity against Plasmodium falciparum 3D7; assay type: functional; conditions: Plasmodium falciparum, 3D7; read-out: ED50 (the source's name)
Procedure, shortened: (§1)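 Asynchronous culture in type A+ erythrocytes at 0.5% parasitemia and 0.5% hematocrit, grown in RPMI-1640 with 20% heat-inactivated human A+ plasma. Compound was serially diluted from a top final 5 µM, with DMSO vehicle as 100% growth. Plates ran 48 h at 37 °C under 5% CO2/5% O2/90% N2, then [3H]-hypoxanthine (0.3 µCi) for 24 h. Filter-harvested counts were corrected for the uninfected-RBC background. ED50 by linear regression; duplicates averaged.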

Plasmodium falciparum [2] = test: Inhibition of Plasmodium falciparum protein farnesyltransferase at 5 nM by scintillation proximity assay
Plasmodium falciparum [3] = test: Antimalarial activity against Plasmodium falciparum K1; assay type: functional; conditions: Plasmodium falciparum, K1; read-out: ED50 (the source's name); procedure, shortened: as §1
Plasmodium falciparum [4] = test: Inhibition of Plasmodium falciparum protein farnesyltransferase at 50 nM by scintillation proximity assay
Plasmodium falciparum [5] = test: Inhibition of Plasmodium falciparum protein farnesyltransferase at 0.5 nM by scintillation proximity assay

Row | EC50 (Plasmodium falciparum [1]) | inhibition (Plasmodium falciparum [2]) | EC50 (Plasmodium falciparum [3]) | inhibition (Plasmodium falciparum [4]) | inhibition (Plasmodium falciparum [5]) | Compound
1 | 150 nM | 4% | 150 nM | 25% | 4% | CC(=O)Nc1ccc(S(=O)(=O)N(Cc2ccccc2F)C2Cc3cc(C#N)ccc3N(Cc3cncn3C)C2)cc1 (stereo not given)
2 | 820 nM | 11% | 2100 nM | 61% | 0% | CCS(=O)(=O)N(Cc1ccccc1F)C1Cc2cc(C#N)ccc2N(Cc2cncn2C)C1 (stereo not given)
3 | 1800 nM | 6% | 2000 nM | 65% | 0% | COC(=O)N1CCC(CN(C2Cc3cc(C#N)ccc3N(Cc3cncn3C)C2)S(=O)(=O)c2ccc(NC(C)=O)cc2)CC1 (stereo not given)
4 | 250 nM | 80% | 375 nM | 97% | 24% | Cn1cncc1CN1CC(N(CCCCNC(=O)OC(C)(C)C)S(=O)(=O)c2ccccn2)Cc2cc(C#N)ccc21 (stereo not given)
5 | 175 nM | 31% | 98 nM | 85% | 12% | Cn1cncc1CN1CC(N(Cc2cccc3nsnc23)S(=O)(=O)c2ccccn2)Cc2cc(C#N)ccc21 (stereo not given)
6 | 51 nM | 82% | 210 nM | 98% | 19% | Cn1cncc1CN1CC(N(Cc2ocnc2-c2ccccc2)S(=O)(=O)c2ccccn2)Cc2cc(C#N)ccc21 (stereo not given)
7 | 50 nM | 31% | 60 nM | 100% | 92% | C=C(C)C(=O)N1CCC(CN(C2Cc3cc(C#N)ccc3N(Cc3cncn3C)C2)S(=O)(=O)c2ccccn2)CC1 (stereo not given)
8 | 60 nM | 94% | 230 nM | 99% | 18% | Cn1cnc(S(=O)(=O)N(Cc2cccc3nsnc23)C2Cc3cc(C#N)ccc3N(Cc3cncn3C)C2)c1 (stereo not given)
9 | > 5000 nM | 7% | > 5000 nM | 32% | 0% | Cn1cncc1CN1CC(N(CCCN)S(=O)(=O)c2ccccn2)Cc2cc(C#N)ccc21 (stereo not given)
10 | 700 nM | 28% | 1000 nM | 74% | 4% | Cn1cncc1CN1CC(N(Cc2ccccc2F)S(=O)(=O)c2cccc3nsnc23)Cc2cc(C#N)ccc21 (stereo not given)
11 | 55 nM | 66% | 75 nM | 95% | 18% | COC(=O)N1CCC(CN(C2Cc3cc(C#N)ccc3N(Cc3cncn3C)C2)S(=O)(=O)c2sccc2C)CC1 (stereo not given)
12 | > 5000 nM | 2% | > 5000 nM | 11% | 5% | CC(=O)Nc1nc(C)c(S(=O)(=O)N(CC(=O)NC(C)(C)C)C2Cc3cc(C#N)ccc3N(Cc3cncn3C)C2)s1 (stereo not given)
13 | 9 nM | 95% | 4.5 nM | 97% | 54% | COC(=O)N1CCC(CN(C2Cc3cc(C#N)ccc3N(Cc3cncn3C)C2)S(=O)(=O)c2cn(C)cn2)CC1 (stereo not given)
14 | 133 nM | 70% | 75 nM | 97% | 9% | Cn1cncc1CN1CC(N(CCCNC(=O)OC(C)(C)C)S(=O)(=O)c2ccccn2)Cc2cc(C#N)ccc21 (stereo not given)
15 | 2800 nM | 0% | 2800 nM | 8% | 0% | Cn1cnc(CN2CC(N(CC(=O)NC(C)(C)C)S(=O)(=O)c3ccccc3)Cc3cc(-c4ccccc4)ccc32)c1 (stereo not given)
16 | 125 nM | 81% | 400 nM | 97% | 19% | Cn1cnc(S(=O)(=O)N(CC(=O)O)C2Cc3cc(C#N)ccc3N(Cc3cncn3C)C2)c1 (stereo not given)
17 | 4100 nM | 0% | > 5000 nM | 44% | 0% | CCS(=O)(=O)N(CC1CCN(C(=O)OC)CC1)C1Cc2cc(C#N)ccc2N(Cc2cncn2C)C1 (stereo not given)
18 | 78 nM | 96% | 75 nM | 97% | 54% | Cn1cnc(S(=O)(=O)N(Cc2ccc(C(F)(F)F)o2)C2Cc3cc(C#N)ccc3N(Cc3cncn3C)C2)c1 (stereo not given)
19 | 40 nM | 93% | 100 nM | 99% | 50% | Cn1cnc(S(=O)(=O)N(Cc2ccc(F)cc2)C2Cc3cc(C#N)ccc3N(Cc3cncn3C)C2)c1 (stereo not given)
20 | 2800 nM | 17% | 2300 nM | 66% | 5% | Cn1cnc(S(=O)(=O)N(CC(=O)NC(C)(C)C)C2Cc3cc(C(=O)NC4CCCCC4)ccc3N(Cc3cncn3C)C2)c1 (stereo not given)

Row | EC50 (Plasmodium falciparum [1]) | inhibition (Plasmodium falciparum [2]) | EC50 (Plasmodium falciparum [3]) | inhibition (Plasmodium falciparum [4]) | inhibition (Plasmodium falciparum [5]) | Compound
21 | 10 nM | 96% | 36 nM | 98% | 25% | Cn1cnc(S(=O)(=O)N(Cc2ccccn2)C2Cc3cc(C#N)ccc3N(Cc3cncn3C)C2)c1 (stereo not given)
22 | 3400 nM | 12% | 3000 nM | 35% | 3% | COC(=O)N1CCC(CN(C2Cc3cc(C#N)ccc3N(Cc3cccnc3)C2)S(=O)(=O)c2ccccn2)CC1 (stereo not given)
23 | > 5000 nM | 49% | 675 nM | 89% | 5% | COC(=O)N1CCC(CN(C2Cc3cc(C#N)ccc3N(Cc3cncn3C)C2)S(=O)(=O)c2ccc(C(=O)O)o2)CC1 (stereo not given)
24 | 42 nM | 98% | 45 nM | 100% | 39% | COC(=O)N1CCC(CN(C2Cc3cc(C#N)ccc3N(Cc3cncn3C)C2)S(=O)(=O)c2cnn(C)c2)CC1 (stereo not given)
25 | 650 nM | 79% | 650 nM | 96% | 12% | COC(=O)N1CCC(CN(C2Cc3cc(C#N)ccc3N(C(C)c3cnc[nH]3)C2)S(=O)(=O)c2ccccn2)CC1 (stereo not given)
26 | 80 nM | 51% | 93 nM | 92% | 92% | Cn1cncc1CN1CC(N(CC2CCN(C(=O)c3ccco3)CC2)S(=O)(=O)c2ccccn2)Cc2cc(C#N)ccc21 (stereo not given)
27 | 14 nM | 96% | 7 nM | 98% | 49% | CCOC(=O)N1CCC(CN(C2Cc3cc(C#N)ccc3N(Cc3cncn3C)C2)S(=O)(=O)c2cn(C)cn2)CC1 (stereo not given)
28 | 13 nM | 96% | 20 nM | 99% | 68% | Cn1cncc1CN1CC(N(CCn2cccn2)S(=O)(=O)c2ccccn2)Cc2cc(C#N)ccc21 (stereo not given)
29 | 20 nM | 99% | < 20 nM | 99% | 66% | Cn1cnc(S(=O)(=O)N(Cc2ccc3c(c2)OCCS3(=O)=O)C2Cc3cc(C#N)ccc3N(Cc3cncn3C)C2)c1 (stereo not given)
30 | 200 nM | 71% | 650 nM | 96% | 9% | Cn1cncc1CN1CC(N(CCc2ccc(F)cc2)S(=O)(=O)c2ccccn2)Cc2cc(C#N)ccc21 (stereo not given)
31 | 90 nM | 86% | 150 nM | 93% | 39% | COC(=O)N1CCC(CN(C2Cc3cc(C#N)ccc3N(Cc3cncn3C)C2)S(=O)(=O)c2cccc(F)c2)CC1 (stereo not given)
32 | 100 nM | 77% | 100 nM | 96% | 28% | COC(=O)NCCCN(C1Cc2cc(C#N)ccc2N(Cc2cncn2C)C1)S(=O)(=O)c1ccccn1 (stereo not given)
33 | 130 nM | 80% | 170 nM | 86% | 35% | CN(CCCN(C1Cc2cc(C#N)ccc2N(Cc2cncn2C)C1)S(=O)(=O)c1ccccn1)C(=O)OC(C)(C)C (stereo not given)
34 | 50 nM | 95% | 65 nM | 100% | 42% | Cn1cnc(S(=O)(=O)N(CCc2ccc(F)cc2)C2Cc3cc(C#N)ccc3N(Cc3cncn3C)C2)c1 (stereo not given)
35 | 60 nM | 96% | 75 nM | 100% | 39% | COC(=O)N1CCC(CN(C2Cc3cc(C#N)ccc3N(Cc3cncn3C)C2)S(=O)(=O)c2cn(C)c(C)n2)CC1 (stereo not given)
36 | 40 nM | 96% | 130 nM | 97% | 90% | Cn1cnc(S(=O)(=O)N(CCCCN2C(=O)c3ccccc3C2=O)C2Cc3cc(C#N)ccc3N(Cc3cncn3C)C2)c1 (stereo not given)
37 | > 5000 nM | 6% | 3000 nM | 11% | 6% | Cn1cnc(CN2CC(N(CC(=O)NC(C)(C)C)S(=O)(=O)c3ccccn3)Cc3cc(-c4ccccc4)ccc32)c1 (stereo not given)
38 | 135 nM | 89% | 100 nM | 99% | 31% | COC(=O)N1CCC(CN(C2Cc3cc(C#N)ccc3N(Cc3cncn3C)C2)S(=O)(=O)c2cccc3nonc23)CC1 (stereo not given)
39 | 185 nM | 83% | 340 nM | 97% | 17% | COc1ccc(S(=O)(=O)N(Cc2ccc(S(C)(=O)=O)cc2)C2Cc3cc(C#N)ccc3N(Cc3cncn3C)C2)cc1 (stereo not given)
40 | 9 nM | 96% | 10 nM | 97% | 82% | Cn1cnc(S(=O)(=O)N(CCc2ccccc2)C2Cc3cc(C#N)ccc3N(Cc3cncn3C)C2)c1 (stereo not given)

Row | Compound | EC50 (Plasmodium falciparum [1]) | inhibition (Plasmodium falciparum [2]) | EC50 (Plasmodium falciparum [3]) | inhibition (Plasmodium falciparum [4]) | inhibition (Plasmodium falciparum [5])
41 | CCN(CC)C(=O)c1ccc2c(c1)CC(N(CC(=O)NC(C)(C)C)S(=O)(=O)c1cn(C)cn1)CN2Cc1cncn1C (stereo not given) | 2800 nM | 23% | 2600 nM | 73% | 0%
